The source of these data is ChEMBL document CHEMBL1136772, “Thyroid receptor ligands. 1. Agonist ligands selective for the thyroid receptor beta1” (J Med Chem, 2003).

Format in all cases: functional
In test [1] the test system is Rattus norvegicus. Put plainly: Effect upon subcutaneous administration on TSH suppression in rat was determined. In short, it runs like this: (§1)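 Male Sprague-Dawley rats on chow with 1.5% cholesterol and 0.5% cholic acid for 2 weeks, then s.c. once daily for 7 days (vehicle 10% m-pyrol, 5% ethanol, 5% cremaphor, 80% water; n = 6/dose), doses 1.54–9240 nmol/kg/day. Plasma TSH measured by rat RIA and cholesterol by clinical analyzer in aortic blood after pentobarbital. ED50 = dose giving 50% suppression from vehicle, in nmol/kg/day.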

Test [2] relates to Rattus norvegicus. Nature of the test: Effect upon subcutaneous administration on cholesterol in rat was determined. In short, it runs like this:
as §1

The species entered for test [3] is Rattus norvegicus. Put plainly: Ratio of ED15HR to that of ED50chol was determined. The essentials: (§2)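 Cholesterol-fed male Sprague-Dawley rats (1.5% cholesterol, 0.5% cholic acid, 2 weeks) dosed s.c. once daily for 7 days, vehicle 10% m-pyrol/5% ethanol/5% cremaphor/80% water, n = 6/dose, 1.54–9240 nmol/kg/day. Heart rate recorded by lead II ECG under 30 mg/kg pentobarbital. ED15 = dose raising heart rate 15% over vehicle; ratio taken against cholesterol ED50 (50% suppression from vehicle).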

For test [4], the species on record is Rattus norvegicus. Nature of the test: Ratio of ED50TSH to that of ED50chol was determined. In short, it runs like this: as §1
The subject of test [5] is Rattus norvegicus. Put plainly: Effect upon subcutaneous administration on the heart rate in rat was determined. In short, it runs like this:
as §2

Structures are written as SMILES.

In the case of `CC(C)c1cc(Oc2c(Br)cc(CC(=O)O)cc2Br)ccc1O`, the ED50 in test [1] was less than 46.2 nM/day/kg; in test [2] it was 95.4 nM/day/kg. Besides, the HR/chol in test [3] came out at 9.7. Besides, the TSH/chol in test [4] is on record as less than 0.5. For the same compound, the ED15 in test [5] came to 926 nM/day/kg.
As to `CC(C)c1cc(Oc2c(Cl)cc(CC(=O)O)cc2Cl)ccc1O`, the ED50 in test [1] is 38 nM/day/kg; in test [2], 82 nM/day/kg. Also, the HR/chol in test [3] amounted to 13.1. For the same compound, in test [4], the TSH/chol worked out at 0.4. Further, the ED15 in test [5] was found to be 1077 nM/day/kg.
For `N[C@H](Cc1cc(I)c(Oc2ccc(O)c(I)c2)c(I)c1)C(=O)O` [DETROTHYRONINE], in that order: 7 nM/day/kg, 20 nM/day/kg, 0.7, 0.3 and 14 nM/day/kg.
